# Compound activity from PubChem.
# Many of the other results were omitted from the sample, so hits are more common in it than they were.
# UPR XBP1 act = adaptive UPR (XBP1) activation. CHO-XBP1 luciferase reporter, IRE1-XBP1 UPR activation, luminescence; percent of tunicamycin response, DMSO as zero. activation, % at 20 µM. 330,000 tested, 0.33% active;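 active means versus positive control, 20 µM dose yields 30% or more activation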;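 further: 100% = tunicamycin at 10 µg/mL and 0% = DMSO only wells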
#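 Material: CHO cell line with stable XBP1 luciferase reporter; buffer or medium: F12 medium containing 10% fetal bovine serum; compound: single point, 20 µM final compound, 1% DMSO; incubation: 6 h treatment, 37 °C; measured by: glow luminescence from Steady-Glo reagent; evaluation: activation, % of tunicamycin; control set: tunicamycin high, DMSO low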
# TLR9-MyD88 inh = TLR9-MyD88 interaction inhibition; Q9NR96+Q99836; CHO BLA complementation TLR9-MyD88, CCF4 FRET ratio; inhibition, % at 4.98 µM; 340,000 tested, 0.21% active; AID 504734;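 active means inhibition above the mean over all tested compounds plus 3 SD, cut at about 21% in these data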;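 further: 0% = DMSO only wells and 100% = clavulanate BLA inhibitor control wells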
# TLR4 MyD88 comp = inhibitors of human TLR4-MyD88 binding; 200,000 tested, 0.18% active; inhibition, % at 8.4 µM; O00206+Q99836; HeLa CL3-4 TLR4/MyD88 BLA complementation, FRET ratio; in the data active means inhibition above about 25%;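 further: 0% = vehicle and 100% = reference inhibitor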
# NOD2 RIPK2 PPI = inhibitors of human NOD2-RIPK2 interaction; O43353; inhibition, % at 4.98 µM; 360,000 tested, 0.38% active; CHO BLA complementation NOD2-RIPK2, CCF4 ratio; in the data active means inhibition above about 21%;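 further: 0% = vehicle only and 100% = reference blocker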
# CHOP inh = inhibitors of CHOP induction in ER stress response; 220,000 tested, 3.8% active; CHO-K1 CHOP-promoter luciferase, tunicamycin-induced, 15-18 h; inhibition, % at 10 µM;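 active means compounds that reduced the stress-induced luciferase reporter signal by more than about 70% of percent inhibition, limit read from the data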;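 further: 0% = tunicamycin plus vehicle and 100% = wells without tunicamycin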
# UPR CHOP act = apoptotic UPR (CHOP) activation; AID 449763; activation, % at 10 µM; 330,000 tested, 0.34% active; CHO-CHOP luciferase reporter, luminescence; percent of tunicamycin response over DMSO baseline;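 active means at 10 µM dose, activation of 40% or more, normalized to positive control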;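 further: 100% = tunicamycin at 10 µg/mL and 0% = DMSO alone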
#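 Assay system: CHO-CHOP cells, stable luciferase reporter of PERK-eIF2a-CHOP signalling / Buffer or medium: F12 plus 10% serum / Compound dosing: one dose, 10 µM in 0.5% DMSO / Times: 6 h compound treatment, 37 °C / Technique: luciferase luminescence / Read-out: % reporter activation, DMSO baseline versus tunicamycin full activation / Benchmarks: tunicamycin and DMSO controls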
# Starred values were filed as active, the others as inactive; · = not tested or not shown.
SMILES,UPR XBP1 act,TLR9-MyD88 inh,TLR4 MyD88 comp,NOD2 RIPK2 PPI,CHOP inh,UPR CHOP act
Cc1cc(C(=O)COC(=O)C2COc3ccccc3O2)c(C)n1CC1CCCO1 (stereo not drawn),1,5,3,-2,77*,-1
NC(=O)c1ccccc1N1CCCCC1,-3,-5,·,0,-12,1
CCOC(=O)C1=C(CSc2nc3ccccc3s2)NC(=O)NC1c1ccc(OC)cc1 (stereo not drawn),-4,0,10,-1,84*,-4
O=C(Nc1ccccn1)c1c(O)c2cccc3c2n(c1=O)CCC3,7,-2,2,-23,43,1
CC1(C)Cc2c(cnn2-c2ccccc2)-c2c1c1ccccc1n2CC(O)CCl (stereo not drawn),-3,-1,-12,6,94*,1
COc1ccc([N+](=O)[O-])cc1NC(=S)NC(NC(=O)C(c1ccccc1)c1ccccc1)C(Cl)(Cl)Cl (stereo not drawn),2,-8,-26,-6,73*,15
CCOC(=O)C1(C(C)(C)CC)CC(CSc2nc3ccccc3[nH]2)OC1=O (stereo not drawn),-3,8,7,-5,75*,-2
Cc1cc(C)n2nc(C(=O)OCC(=O)Nc3ccc(C)c(S(=O)(=O)N4CCOCC4)c3)nc2n1,-1,0,·,-16,·,-1
CCCN(C(=O)c1ccc([N+](=O)[O-])c(C)c1)c1c(N)n(Cc2ccccc2)c(=O)[nH]c1=O,-2,-7,·,-4,·,-1
O=C(NC12CC3CC(CC(C3)C1)C2)c1cc(F)c(F)c(F)c1F,-6,7,·,1,·,0
Cc1ccccc1OCc1nc2ccccc2c(=O)n1/N=C/c1cn[nH]c1-c1ccccc1,3,-9,-1,-10,85*,4
COc1cccc(C(CCc2cc(OC)c(OC)c(OC)c2)NC(C)=O)c1 (stereo not drawn),·,14,·,-1,·,·
COC(=O)CCn1nnc(-c2cccs2)n1,-1,0,12,0,-4,-3
O=C(c1ccccc1)c1ccc2nc(-c3ccco3)c(-c3ccco3)nc2c1,-1,4,-4,-3,72*,8
O=C(NC(NC(=S)Nc1cccc(C(=O)O)c1)C(Cl)(Cl)Cl)OCc1ccccc1 (stereo not drawn),-3,-5,-26,-18,-5,1
Cc1ccccc1NCC(=O)N/N=C/C(Br)=C/c1ccccc1,0,0,7,4,94*,1
C(=N\Nc1nc2ccccc2[nH]1)/c1cccc2cccnc12,0,-9,·,-5,88*,2
COc1ccc(CCC(C)Nc2cccc(C)c2)cc1 (stereo not drawn),-2,3,-18,-5,82*,2
CCOC1(OCC)C(c2ccc(N)cc2)C(C#N)(C#N)C1(OCC)OCC (stereo not drawn),0,-3,1,-1,88*,0
Cc1nc(NC(=O)C2CC2)sc1C(=O)Nc1ccccc1Cl,3,-1,·,0,·,10
Cc1ccc(OCCC(=O)N(CCC(C)C)c2c(N)n(Cc3ccccc3)c(=O)[nH]c2=O)cc1,0,-1,·,-9,·,2
C=CCSc1n[nH]c2nc3c(c(=O)n12)C1(CCCC1)Cc1ccccc1-3,-3,11,-2,1,71*,0
Nc1cc(-c2ccccc2)nn1S(=O)(=O)c1ccc(F)cc1,-2,7,5,-4,39,-3
N#C/C(=C(/O)CN1CCN(c2ccccc2F)CC1)c1nc(-c2ccc(Cl)cc2)cs1,8,-5,7,-16,82*,-1
CCn1c(Cn2nnc(-c3ccccc3)n2)nnc1SCc1ccc(Cl)c(Cl)c1,-3,-3,4,-13,81*,-1
Cc1ccccc1NC(=O)CON=C(N)c1ccccc1,-1,7,·,-3,·,0
